Laboratory results: PubChem BioAssay AID588420 (The Scripps Research Institute Molecular Screening Center, 2011)
Active and inactive are the calls of the source.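 How the source made its calls: active means IC50 at or below 1 µM; inactive means the rest.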

Target: Protein-arginine deiminase type-4 (Homo sapiens) (UniProt Q9UM07)
Assay: recombinant human PAD4 inhibitors – biochemical, BAEE substrate, citrulline absorbance, 8-point 0-10 µM, late-stage follow-up (AID 588420)
Settings: recombinant PAD4, BAEE citrulline colorimetric absorbance
How it was run: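 material = recombinant PAD4 enzyme | input = 0.2 µM PAD4 | medium = Tris-HCl pH 7.6, CaCl2 and DTT | also added = BAEE substrate at 10 mM | timing = 15 min compound preincubation, then 15 min substrate reaction, 37 °C | signal = colorimetric citrulline absorbance at 540 nm | read-out basis = IC50 from fitted dose-response | replicates = duplicate measurements at every concentration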

Chain of Protein-arginine deiminase type-4 (Homo sapiens) (Q9UM07 whole entry, looked up): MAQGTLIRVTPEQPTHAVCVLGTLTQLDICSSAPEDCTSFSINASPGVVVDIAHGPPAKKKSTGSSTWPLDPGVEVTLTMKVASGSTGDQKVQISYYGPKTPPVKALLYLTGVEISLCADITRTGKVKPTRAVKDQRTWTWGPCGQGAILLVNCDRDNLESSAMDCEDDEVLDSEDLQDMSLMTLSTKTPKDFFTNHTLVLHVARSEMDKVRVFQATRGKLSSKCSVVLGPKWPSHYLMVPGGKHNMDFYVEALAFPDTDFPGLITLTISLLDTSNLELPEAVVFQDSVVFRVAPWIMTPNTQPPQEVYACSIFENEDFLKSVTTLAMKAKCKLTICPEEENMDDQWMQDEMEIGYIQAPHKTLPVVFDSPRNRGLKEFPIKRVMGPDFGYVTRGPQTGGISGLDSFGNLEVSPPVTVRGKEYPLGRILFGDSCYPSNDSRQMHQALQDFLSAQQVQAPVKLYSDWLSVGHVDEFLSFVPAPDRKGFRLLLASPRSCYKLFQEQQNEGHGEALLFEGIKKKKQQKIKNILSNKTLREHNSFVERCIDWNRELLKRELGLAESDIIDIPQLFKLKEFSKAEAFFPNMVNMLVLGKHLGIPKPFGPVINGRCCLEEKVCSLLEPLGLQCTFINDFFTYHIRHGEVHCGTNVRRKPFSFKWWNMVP

- IC50: inactive
Compound: COC1=CC(=O)c2nc(C#N)ccc2C1=O
